Data on one compound can be found in ChEMBL document CHEMBL1157912, “Impact of nature and length of linker incorporated in agonists on toll-like receptor 9-mediated immune responses” (J Med Chem, 2010).

The source made the active and inactive calls. The calls are words filed in the database; no cut-off is given here.

This experiment has as its target T1, Toll-like receptor 9 (Homo sapiens) (UniProt Q9NR96).
T1 sequence (whole entry): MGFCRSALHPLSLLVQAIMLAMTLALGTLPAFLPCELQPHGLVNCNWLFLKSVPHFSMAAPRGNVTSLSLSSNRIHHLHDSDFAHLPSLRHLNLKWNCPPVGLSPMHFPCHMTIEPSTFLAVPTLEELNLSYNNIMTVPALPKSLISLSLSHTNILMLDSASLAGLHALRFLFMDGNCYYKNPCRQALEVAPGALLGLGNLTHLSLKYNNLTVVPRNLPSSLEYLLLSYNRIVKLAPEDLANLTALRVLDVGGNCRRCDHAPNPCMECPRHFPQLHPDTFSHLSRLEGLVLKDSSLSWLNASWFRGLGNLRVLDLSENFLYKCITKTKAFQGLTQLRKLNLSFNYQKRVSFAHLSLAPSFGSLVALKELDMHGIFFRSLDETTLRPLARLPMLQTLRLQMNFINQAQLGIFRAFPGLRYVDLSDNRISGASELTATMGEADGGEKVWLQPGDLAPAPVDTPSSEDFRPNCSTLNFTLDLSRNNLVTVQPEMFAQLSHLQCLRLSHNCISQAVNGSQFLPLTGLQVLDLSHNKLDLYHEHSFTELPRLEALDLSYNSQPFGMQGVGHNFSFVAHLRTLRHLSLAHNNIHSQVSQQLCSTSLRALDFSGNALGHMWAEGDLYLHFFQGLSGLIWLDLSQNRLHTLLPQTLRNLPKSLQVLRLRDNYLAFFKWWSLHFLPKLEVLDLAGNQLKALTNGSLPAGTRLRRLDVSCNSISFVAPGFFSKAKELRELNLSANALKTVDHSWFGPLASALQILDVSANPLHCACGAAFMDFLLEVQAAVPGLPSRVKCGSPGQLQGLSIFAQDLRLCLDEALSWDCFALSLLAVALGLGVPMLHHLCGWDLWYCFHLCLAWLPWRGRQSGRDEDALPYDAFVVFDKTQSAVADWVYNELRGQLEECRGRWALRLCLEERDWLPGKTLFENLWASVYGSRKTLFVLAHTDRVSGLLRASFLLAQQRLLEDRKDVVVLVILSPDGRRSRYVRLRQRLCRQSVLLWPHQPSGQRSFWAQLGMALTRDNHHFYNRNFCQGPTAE
The experiment can be described thus: Induction of TLR9-mediated human B cell proliferation assessed as [3H]thymidine uptake at 2 to 10 ug/ml after 56 hrs by scintillation counting. In kind it is cell-based. The gist of the method:
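B cells were purified from human PBMCs (healthy volunteers), about 1 × 10⁵ cells, and stimulated with various agonist concentrations for 56 h. Cells were then pulsed with 0.75 μCi [³H]-thymidine and harvested 16 h later. Incorporation was counted by scintillation and reported as cpm.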

Take `Cc1cn([C@H]2C[C@H](OCC(O)COP(=O)(S)O[C@H]3C[C@H](n4cc(C)c(=O)[nH]c4=O)O[C@@H]3COP(=O)(S)O[C@H]3[C@@H](O)[C@H](n4ccc(N)nc4=O)O[C@@H]3COP(=O)(S)O[C@H]3[C@@H](O)[C@H](n4cnc5c(N)ncnc54)O[C@@H]3COP(=O)(S)O[C@H]3[C@@H](O)[C@H](n4cnc5c(N)ncnc54)O[C@@H]3COP(=O)(S)O[C@H]3[C@@H](O)[C@H](n4ccc(N)nc4=O)O[C@@H]3COP(=O)(S)O[C@H]3[C@@H](O)[C@H](n4ccc(N)nc4=O)O[C@@H]3COP(=O)(S)O[C@H]3[C@@H](O)[C@H](n4cnc5c(N)ncnc54)O[C@@H]3COP(=O)(S)O[C@H]3[C@@H](O)[C@H](n4ccc(N)nc4=O)O[C@@H]3COP(=O)(S)O[C@H]3[C@@H](O)[C@H](n4cnc5c(N)ncnc54)O[C@@H]3COP(=O)(S)O[C@H]3[C@@H](O)[C@H](n4ccc(N)nc4=O)O[C@@H]3COP(=O)(S)O[C@H]3[C@@H](O)[C@H](n4cnc5c(N)ncnc54)O[C@@H]3CO)[C@@H](COP(=O)(S)O[C@H]3[C@@H](O)[C@H](n4ccc(N)nc4=O)O[C@@H]3COP(=O)(S)O[C@H]3[C@@H](O)[C@H](n4cnc5c(N)ncnc54)O[C@@H]3COP(=O)(S)O[C@H]3[C@@H](O)[C@H](n4cnc5c(N)ncnc54)O[C@@H]3COP(=O)(S)O[C@H]3[C@@H](O)[C@H](n4ccc(N)nc4=O)O[C@@H]3COP(=O)(S)O[C@H]3[C@@H](O)[C@H](n4ccc(N)nc4=O)O[C@@H]3COP(=O)(S)O[C@H]3[C@@H](O)[C@H](n4cnc5c(N)ncnc54)O[C@@H]3COP(=O)(S)O[C@H]3[C@@H](O)[C@H](n4ccc(N)nc4=O)O[C@@H]3COP(=O)(S)O[C@H]3[C@@H](O)[C@H](n4cnc5c(N)ncnc54)O[C@@H]3COP(=O)(S)O[C@H]3[C@@H](O)[C@H](n4ccc(N)nc4=O)O[C@@H]3COP(=O)(S)O[C@H]3[C@@H](O)[C@H](n4cnc5c(N)ncnc54)O[C@@H]3CO)O2)c(=O)[nH]c1=O` (stereo partly specified): the outcome was Active.
